Rad51 HR inh – human RAD51 strand exchange inhibitors, primary screen, biochemical, fluorescence. DNA repair protein RAD51 homolog 1 (Homo sapiens), Q06609. hRad51 DNA strand exchange, fluorescence dequenching. inhibition, % at 10 µM. 200,000 tested, 0.085% active. AID 1385, 2008;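 active = inhibition above 40% at the single screening dose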;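 note: 0% = DMSO control wells and 100% = blanks with heterologous ssDNA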
Target sequence (Q06609 whole entry, looked up): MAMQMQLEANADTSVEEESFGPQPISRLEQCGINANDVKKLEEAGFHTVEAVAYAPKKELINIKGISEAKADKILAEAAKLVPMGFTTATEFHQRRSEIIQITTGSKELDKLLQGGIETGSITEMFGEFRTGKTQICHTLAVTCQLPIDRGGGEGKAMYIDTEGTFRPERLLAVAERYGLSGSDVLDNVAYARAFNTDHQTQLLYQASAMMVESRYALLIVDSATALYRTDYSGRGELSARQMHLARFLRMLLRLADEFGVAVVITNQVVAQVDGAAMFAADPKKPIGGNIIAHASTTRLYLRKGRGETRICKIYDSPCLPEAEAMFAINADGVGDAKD
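material = hRad51 filaments on single-stranded DNA | timing = filaments 15 min 37 °C, then compound 30 min | signal = FRET fluorescence dequenching, excitation 485 nm, emission 520 nm | benchmarks = control wells and blank wells on each plate | evaluation = percent inhibition relative to plate controls and blanks | compound = 10 µM final, single point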
GAA850 FXN act – FXN promoter activators, primary screen, cell-based, luciferase luminescence, HEK293 lucGAA850; 360,000 tested, 0.56% active; HEK293 lucGAA850 FXN promoter luciferase reporter, 24 h; percent of 10 µM SAHA response; AID 540364, 2011; activation, % at 6 µM;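 active = activation above the average of all compounds screened plus 3 SD, cutoff fixed separately per campaign, cut at about 7.5% in these data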;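 note: 0% = DMSO wells and 100% = 10 µM SAHA wells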
TAG inh – inhibitors of triacylglycerol accumulation, primary screen, cell-based, uHTS, fluorescence, H9c2; H9c2 cells, Nile Red lipid (TAG) fluorescence; cells loaded with 200 µM oleic acid; inhibition, % at 12.5 µM; 230,000 tested, 0.66% active;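 active = pattern-corrected inhibition of lipid staining of at least 50% with the nuclear-stain viability signal not falling by more than 50%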;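 note: 0% = DMSO wells and 100% = triacsin C control wells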
Hsp70 activator – Hsp70 transcriptional activators, primary screen, cell-based, HeLa, Hsp70 promoter luciferase, luminescence, 10 µM; HeLa Hsp70 promoter luciferase reporter; scaled: vehicle 0, proteasome-inhibitor control 100%; activation, % at 10 µM; 200,000 tested, 0.04% active; AID 1203, 2008;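 active = activation above the mean across all tested compounds plus 3 SD, cutoff set per campaign, cut at about 5.5% in these data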;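 note: 100% = MG132 at 30 µM as the positive control and 0% = DMSO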
ABHD5-PLIN5 inh – ABHD5-PLIN5 interaction inhibitors, primary screen, cell lysate, split luciferase complementation, luminescence | Perilipin-5 (Homo sapiens) + 1-acylglycerol-3-phosphate O-acyltransferase ABHD5 (Homo … | Split G. princeps luciferase complementation, 4 h | inhibition, % at 4 µM | 360,000 tested, 0.78% active;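 active = inhibition above the mean inhibition across every tested compound plus 3 SD, cut at about 22% in these data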;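 note: 0% = DMSO only wells and the 100% control is not disclosed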
HIF activator – HIF pathway transcriptional activators, primary screen, cell-based, U2OS HRE-luciferase, luminescence | U2OS HRE-luciferase reporter; normalized: DMSO 0%, desferrioxamine 100% | activation, % at 7.5 µM (by protocol) | 300,000 tested, 0.32% active;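 active = mean activation of at least 10% of the iron chelator positive control signal, with at least half of replicates also reaching 10%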
Numbers without * were called inactive; / = not tested or not shown. A selection: hits, their analogues and other compounds. The true share with any hit is near 1.9%.

SMILES | Rad51 HR inh | GAA850 FXN act | TAG inh | Hsp70 activator | ABHD5-PLIN5 inh | HIF activator
CCOC(=O)c1c(C)[nH]c(C(=O)OCCOc2ccc(Cl)cc2)c1C | / | 3 | / | 0 | -4 | 0
CCOC(=O)CN1C(=O)S/C(=C/c2ccc(N3CCCCC3)o2)C1=O | -173 | 1 | -37 | 0 | 14 | -1
O=C(CCCCCN1C(=O)c2ccccc2C1=O)Nc1ccccc1 | -8 | -1 | / | -1 | 5 | 0
COc1ccc2nc(NC(=O)c3ccc([N+](=O)[O-])o3)sc2c1 | / | 2 | / | / | -2 | 2
CC(C)C[C@H]1CNC(=S)N1C[C@H]1CCCN1C[C@H](Cc1ccc(O)cc1)N1C[C@H](CC(C)C)N(CCc2ccccc2)C1=S | / | / | / | / | 23* | /
Cc1ccccc1Oc1nc(-c2ccccn2)nc2ccccc12 | 21 | 1 | 57* | / | 6 | 3
CSCCC(NC(=O)c1ccco1)C(=O)N1CCN(Cc2ccccc2)CC1 (stereo unspecified) | / | 0 | 2 | / | -10 | 0
O=C(N/N=C/c1cc2c3c(c1O)CCCN3CCC2)c1ccccc1O | -16 | -8 | 19 | 0 | 3 | 55*
CCNC1=C(Cl)C(=O)c2ccccc2C1=O | 6 | 1 | 62* | 0 | -2 | 0
O=C(N/N=C/c1cc(O)ccc1Br)c1cccnc1 | / | -6 | / | / | 3 | 14*
O=C(NC(Cc1ccccc1)C(=O)N1CCN(c2ccccc2O)CC1)c1ccccc1 (stereo unspecified) | / | -3 | 0 | / | -7 | /
O=C(N/N=C/c1ccccc1O)c1cc(=O)[nH]c2ccccc12 | -2 | / | / | 0 | / | 11*
Oc1ccccc1/C=N/Nc1ccccc1 | / | 0 | / | 0 | -12 | 0
COc1ccc(C2=NN(C3=NN=C(N)Cc4ncnn43)C(O)(C(F)(F)F)C2)cc1 (stereo unspecified) | 56* | 1 | 5 | 0 | -3 | -1
CN(CCOc1ccc(Cl)cc1)C(=O)c1cc(S(=O)(=O)N2CCOCC2)ccc1N1CCCC1 | / | 0 | -12 | / | -6 | /
COc1ccc(C2C(=O)c3ccccc3C2=O)c(OC)c1 | 100* | -2 | 4 | 0 | -3 | 3
O=C(Nc1ccc(CN2CCS(=O)(=O)CC2)cc1)c1ccc(Cl)cc1 | 11 | 0 | -16 | / | 2 | 0
Oc1ccc(N=Nc2ccc3c(c2)OCCO3)c2cccnc12 | -5 | -11 | 91* | 0 | 1 | 14*
COC(=O)c1c(C)nn(-c2ccc(F)c(Cl)c2)c1-c1cc(C)on1 | -2 | -2 | -8 | / | 2 | 0
Clc1ccc(C2=Nn3c(nnc3-c3n[nH]c4c3CCC4)SC2)cc1 | -1 | -2 | 55* | 0 | 5 | 0
O=C1OC(c2ccc(Cl)cc2)/C(=C(/O)c2ccccc2)C1=O (stereo unspecified) | -5 | -1 | 1 | 0 | 23* | 1
O=C(COc1ccc(Cl)cc1Cl)N/N=C/CCc1ccccc1 | -1 | 1 | / | 0 | 0 | 11*
O=c1[nH]c(-c2ccccn2)nc2sc(-c3ccccc3)cc12 | 11 | -15 | 49 | 0 | -1 | 72*
Cn1c(CNc2ccc(Cl)cc2)nc2ccccc21 | 19 | 3 | -16 | 0 | -3 | 3
COc1ccc(C2c3ccc(O)cc3Oc3ncn4nc(-c5cccnc5)nc4c32)cc1OC (stereo unspecified) | 5 | 7 | -5 | / | 7 | 0
SMILES | Rad51 HR inh | GAA850 FXN act | TAG inh | Hsp70 activator | ABHD5-PLIN5 inh | HIF activator
CCC(C)c1ccccc1OCCn1ccnc1 (stereo unspecified) | 2 | 1 | / | 0 | 5 | -1
COc1ccc(-c2nn3c(-c4ccco4)nnc3s2)cc1OC | 0 | 5 | 5 | 0 | 5 | -1
Cc1ccccc1Nc1nc(N2CCOCC2)nc(N2CCOCC2)n1 | / | -2 | / | / | -6 | 0
O=C1C(Cl)=C(N2CCCCCC2)C(=O)N1c1ccccc1Cl | / | 3 | / | / | -4 | 0
O=C(O)CSc1nc2sc3c(c2c(=O)n1-c1ccccc1)CCC3 | 7 | 0 | 8 | / | 1 | -2
COc1ccccc1CNC(=O)c1cccc(NC(=O)c2ccccc2)c1 | 20 | 0 | 12 | 0 | 4 | 26*
O=C(N/N=C/c1cc([N+](=O)[O-])ccc1O)c1cccc2cc[nH]c12 | -14 | -6 | 61* | / | 3 | 27*
O=C(C(c1ccccc1)N1CCOCC1)N1CCOCC1 (stereo unspecified) | / | -1 | -11 | 0 | -4 | 0
CC(=O)n1cc(N(C(=O)CCl)c2ccc(Cl)cc2)c2ccccc21 | / | -3 | 67* | / | 10 | -4
CN(CC1CCCO1)S(=O)(=O)c1ccc(C(=O)Nc2nccs2)cc1 (stereo unspecified) | / | 2 | 9 | / | 0 | 279*
CC(=O)N(c1ccccc1)c1ccccc1[N+](=O)[O-] | / | -1 | 5 | / | -2 | /
COc1cccc(Nc2nc(C(N)Cc3ccc(F)cc3)cs2)n1 (stereo unspecified) | / | -1 | 20 | / | 3 | /
CCCC(=O)NC(c1ccc(N(C)C)cc1)c1ccc2cccnc2c1O (stereo unspecified) | / | -10 | 75 | / | 20 | 48*
O=Nc1ccc(O)c2ncccc12 | -4 | -13 | 67* | / | -3 | 8
Oc1ccc2ccccc2c1N=Nc1ccccn1 | -8 | 1 | -57 | -1 | 8 | 33*
COc1ccc(CNC(C)C23CC4CC(CC(C4)C2)C3)c(OC)c1OC (stereo unspecified) | / | 0 | / | / | 5 | -4
CCc1ccc(CN2CCC(n3nccc3NC(=O)C3CCCC3)CC2)cc1 | / | 1 | -10 | / | -6 | 0
CCOC(=O)c1[nH]c2ccccc2c1N=CN(C)C | 7 | 1 | -2 | 0 | 2 | 0
CN1Cc2c(N3CCOCC3)nc3sc(C(=O)c4ccc(Br)cc4)c(N)c3c2CC1(C)C | 4 | 3 | 68* | / | 20 | -1
COc1cccc(-c2sc3cc(OC)c(OC)cc3c2-c2ccc(OCCN3CCCCC3)cc2)c1 | / | 1 | 92* | / | 9 | /
O=S(=O)(Nc1nc2ccccc2nc1NCc1ccco1)c1ccccc1 | -5 | 2 | / | 0 | 17 | 0
COCCOC(=O)c1[nH]c2c(c1C)C(=O)CC(c1ccco1)C2 (stereo unspecified) | -2 | -1 | 60* | 0 | 15 | 0
O=C(NCc1ccccc1)C(c1ccc(C(F)(F)F)cc1)n1c(=O)c(-c2ccccc2)nc2ccccc21 (stereo unspecified) | / | / | / | / | -3 | /
